The target of data set [1] is T1, Vasopressin receptor (Rattus norvegicus) (UniProt P48974+P30560+Q00788). Briefly: Percent inhibition of vasopressin receptor agonistic activity in vivo in rats. It counts as functional, organism-based. To be noted: concentration not given here. The procedure, abridged:
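Overnight-hydrated male Sprague-Dawley rats. Peptide injected 1 min before a fixed vasopressin dose, set per rat to give similar antidiuretic responses. Inhibition was read at a 330-fold molar excess over vasopressin as percent inhibition of the antidiuretic effect. Mean of two experiments.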

Data set [2] has as its target T1, Vasopressin receptor (Rattus norvegicus). Briefly: Compound was tested in vitro for its ability to displace radioligand [3H]vasopressin from the vasopressin receptor in rat renal medullary membrane in presence of V1-antagonist. The class given is functional, cell membranes. To be noted: Renal medulla. The procedure, abridged: (§1)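 Rat renal medullary membranes (250 μg protein) incubated for 120 min at room temperature with 1 nM [3H]vasopressin and increasing peptide concentrations, with or without 10 nM of the V1 antagonist [Phenylac1,D-Tyr(Me)2,Arg6,8,Lys-NH2 9]vasopressin. Membranes were pelleted and washed, and bound label was counted by liquid scintillation.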

Data set [3] can be described thus: Cmax value administered intraintestinal in rats. It counts as ADME, organism-based. To be noted: rat, in vivo. The procedure, abridged: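 Anaesthetized (Inactin) male Sprague-Dawley rats, 250–300 g, 37 °C. 100 μg peptide in 1 mL 0.9% NaCl given into a cannulated 15 cm intestinal segment. Plasma peptide measured by RIA at set time points; the maximal plasma concentration is reported as mean ± SEM of n rats.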

Data set [4] can be described thus: Relative transport rate as the ratio of transport rate to that of PEG 1000. The class given is ADME. In short, it runs like this: (§2)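 Rat small-intestine pieces, about 35 cm distal to pylorus and free of Peyer's patches, mounted in a modified Ussing chamber (1.47 cm2) at 37 °C in oxygenated Krebs-Ringer, pH 7.4. Peptide, [3H]PEG 1000 and [14C]PEG 4000 added apically. Basolateral samples taken every 15 min and assayed by RIA or scintillation counting. Papp = (dQ/dt)/(A·C0), expressed relative to each PEG.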

Data set [5] deals with T1, Vasopressin receptor (Rattus norvegicus). Briefly: Compound was tested in vitro for its ability to displace radioligand [3H]vasopressin from the vasopressin receptor in rat renal medullary membrane in absence of V1-antagonist. The class given is functional, cell membranes. To be noted: Renal medulla. In short, it runs like this: as §1
A short description of data set [6]: Relative transport rate as the ratio of transport rate to that of PEG 4000. The class given is ADME. The procedure, abridged:
as §2

Data set [7] deals with Rattus norvegicus. In words: Area under the curve administered intraintestinal in rats. The class given is ADME, organism-based. To be noted: in vivo, other. The procedure, abridged:
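Anaesthetized (Inactin) male Sprague-Dawley rats, 250–300 g, kept at 37 °C. 100 μg peptide in 1 mL 0.9% NaCl given into a cannulated, rinsed 15 cm small-intestine segment starting 10 cm distal to pylorus, after 30 min recovery. Carotid blood sampled, EDTA plasma assayed by RIA (antibody ADA 6). AUC by trapezoidal rule; mean ± SEM of n rats.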

Data set [8] can be described thus: Bioavailability in rat administered i.d. The class given is ADME, organism-based. Conditions: in vivo. In short, it runs like this:
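Computed as (AUCii/doseii)/(AUCiv/doseiv). Anaesthetized male Sprague-Dawley rats received 100 μg intraintestinally into a cannulated jejunal segment or 1.0 μg iv via jugular vein, both in 0.9% NaCl. Plasma levels by RIA; AUC by trapezoidal rule.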

Data set [9] has as its system Rattus norvegicus. In words: Area under the curve administered intravenously in rats. The class given is ADME, organism-based. To be noted: in vivo, iv. In short, it runs like this: (§3)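 Anaesthetized (Inactin) male Sprague-Dawley rats, 250–300 g. 1.0 μg peptide in 0.2 mL sterile 0.9% NaCl injected into a catheterized jugular vein. Carotid blood samples (0.2 mL) taken as EDTA plasma and quantified by RIA (ADA 6 antibody, [125I]Tyr2-DDAVP tracer). Half-life and trapezoidal AUC given as mean ± SEM of n rats.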

Data set [10] concerns the target T1, Vasopressin receptor (Rattus norvegicus).
Data set [11] is described as follows: Half life administered intravenously in rats. Conditions: rat, in vivo, iv. The class given is ADME, organism-based. In short, it runs like this:
as §3

Data set [12] can be described thus: Degradation in vitro by rat intestinal juice. The class given is ADME, organism-based. The procedure, abridged: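 Rat intestinal juice was a 0.9% NaCl rinse of a 10 cm small-intestine segment, centrifuged at 10000g and stored at −20 °C. Incubation matched the chymotrypsin assay (1 mM peptide, 37 °C, pH 7.8) except for 165 mM Tris. Juice amount was set to degrade DDAVP at 2%/min. Time course by RP-HPLC.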

Data set [13] in a line: Degradation in vitro by alpha-chymotrypsin. It counts as ADME. In short, it runs like this: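 Peptide (1 mM final) incubated with α-chymotrypsin (1 mg/mL final) at 37 °C in 25 mM Tris, 65 mM NaCl, 2.5 mM CaCl2, pH 7.8. Reaction stopped with ice-cold TCA and centrifuged. Remaining peptide measured over time by RP-HPLC against an enzyme-free reference, giving the half-life.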

Bridge positions count the residues as written; N and C are the ends. Square brackets hold non-standard residues; d marks the D form. Peptide text beside a SMILES is read from it. * marks the point of attachment. X2 = CC(=O)OC[C@@H]1O[C@@H](*)[C@@H](OC(C)=O)[C@@H](OC(C)=O)[C@H]1OC(C)=O; X1 = OC[C@@H]1O[C@@H](*)[C@@H](O)[C@@H](O)[C@H]1O; Mpa = O=C(O)CCS

One may read the inhibition as the share of the control response that was lost under treatment. A lower inhibition goes with little suppression. As a reminder, the Cmax is the maximum level reached in the sampled fluid or tissue. What is called AUC is concentration integrated over time. The low end stands for less exposure, the high end for more exposure. The term bioavailability denotes the share of a dose that reaches the circulation, judged against a reference dose that is usually intravenous. Low values mean little systemic uptake, high ones much systemic uptake. By half-life is commonly meant the time in which the quantity being followed falls by half. Lower therefore signals fast loss. `CC(=O)OC[C@@H]1O[C@@H](OC[C@@H]2NC(=O)[C@H](Cc3ccccc3)NC(=O)[C@H](Cc3ccc(O)cc3)NC(=O)CCSSC[C@@H](C(=O)N3CCC[C@H]3C(=O)N[C@@H](CCCN=C(N)N)C(=O)NCC(N)=O)NC(=O)[C@H](CC(N)=O)NC2=O)[C@@H](OC(C)=O)[C@@H](OC(C)=O)[C@H]1OC(C)=O` ([Mpa]YFS(X2)NCPRG-NH2; disulfide 1-6): the inhibition in [1] is 3%. The Displacement in [2] and in data set [5] was 45% throughout. Also, in data set [3], the highest level (Cmax) was 3.6 ng/mL. The Ratio is given as 1.09 in [4] and 2.83 in [6]. Besides, the AUC in the data set with Rattus norvegicus [7] turned out to be 10.3 ng·h/mL; in the data set with Rattus norvegicus [9] it was 4.97 ng·h/mL. The bioavailability in data set [8] was 2.1%. In addition, the Antidiuretic activity in data set [10] is 0.31 IU µM-1. Besides, the values for the half-life in data set [11], in data set [12] and in data set [13] were 35 min, 230 min and 180 min, respectively.

As to `NC(=O)CNC(=O)[C@H](CCCN=C(N)N)NC(=O)[C@@H]1CCCN1C(=O)[C@@H]1CSSCCC(=O)N[C@H](Cc2ccc(O)cc2)C(=O)N[C@@H](Cc2ccccc2)C(=O)N[C@@H](CO)C(=O)N[C@@H](CC(N)=O)C(=O)N1`, in data set [10], the Antidiuretic activity was 810 IU µM-1.

As for `NC(=O)CNC(=O)[C@H](CCCN=C(N)N)NC(=O)[C@@H]1CCCN1C(=O)[C@@H]1CSSCCC(=O)N[C@@H](Cc2ccc(O)cc2)C(=O)N[C@@H](Cc2ccccc2)C(=O)N[C@@H](CO[C@@H]2O[C@@H](CO)[C@H](O)[C@H](O)[C@@H]2O)C(=O)N[C@@H](CC(N)=O)C(=O)N1` ([Mpa]YFS(X1)NCPRG-NH2; disulfide 1-6), the inhibition in data set [1] was 4%. Moreover, the Displacement in [2] and in data set [5] was 55% throughout. In addition, the Cmax in [3] was found to be 2.5 ng/mL. The values for the Ratio in [4] and in [6] were 0.96 and 2.56, respectively. Besides, the AUC in the data set on Rattus norvegicus [7] came to 5.75 ng·h/mL; with Rattus norvegicus [9], 3.52 ng·h/mL. Also, the bioavailability in data set [8] is 1.6%. Besides, in data set [10], the Antidiuretic activity was 0.06 IU µM-1. The figures for the half-life in data set [11], in data set [12] and in [13] were 20 min, 320 min and 37 min, respectively.

`NC(=O)CNC(=O)[C@@H](CCCN=C(N)N)NC(=O)[C@@H]1CCCN1C(=O)[C@@H]1CSSCCC(=O)N[C@H](Cc2ccc(O)cc2)C(=O)N[C@@H](Cc2ccccc2)C(=O)N[C@@H](CO)C(=O)N[C@@H](CC(N)=O)C(=O)N1` showed a Cmax in [3] of 1.4 ng/mL. The results for the Ratio in data set [4] and in data set [6] were 0.62 and 1.66, respectively. The AUC came to 2.35 ng·h/mL with Rattus norvegicus [7] and 4.63 ng·h/mL in the data set with Rattus norvegicus [9]. This molecule also came in with a bioavailability in data set [8] of 0.5%. In addition, the half-life in data set [11] came out at 32 min; in [12] it was 280 min; in [13] it was 37 min.

For `NC(=O)CC[C@@H]1NC(=O)[C@H](Cc2ccccc2)NC(=O)[C@H](Cc2ccc(O)cc2)NC(=O)CCSSC[C@@H](C(=O)N2CCC[C@H]2C(=O)N[C@H](CCCN=C(N)N)C(=O)NCC(N)=O)NC(=O)[C@H](CC(N)=O)NC1=O` [DESMOPRESSIN], the peak level in data set [3] (Cmax) was 0.8 ng/mL. Moreover, the Ratio in [4] was 0.57; in data set [6], 1.57. For the same molecule, the AUC in the data set on Rattus norvegicus [7] is 0.867 ng·h/mL; in the data set on Rattus norvegicus [9], 7.65 ng·h/mL. In data set [8], this molecule returned a bioavailability of 0.1%. The half-life worked out at 39 min in data set [11], 20 min in [12] and 13 min in [13].

The record behind these values is ChEMBL document CHEMBL1128574, “Glycosylated peptide hormones: pharmacological properties and conformational studies of analogues of [1-desamino,8-D-arginine]vasopressin” (J Med Chem, 1995).
